Experimental data from PubChem BioAssay AID2295 (NMMLSC, 2010).
Calls of active or inactive are those of the source.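 Rule for the calls: active = EC50 of 30 microM or lower, as activator or inhibitor; inactive = the rest.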

Biological target: Regulator of G-protein signaling 4 (Homo sapiens) (UniProt P49798)
Experiment: small molecules altering RGS4 interaction with Galphao – biochemical, multiplexed bead flow cytometry, SAR compounds, SAR follow-up (AID 2295)
Details: bead-based flow cytometry, RGS4-AF488 Galphao binding; for Ki: measured here: Ki calculated from EC50
In short: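 Assay system: Biotinylated human RGS4 on streptavidin beads, multiplexed with other RGS bead sets | Dosing: 9 points, threefold dilution steps | Times: 30-90 min incubation at room temperature | Signal: Flow cytometry, median bead green fluorescence | Evaluation: % response, EC50 and Ki (Kd 40 nM) | Replication: Duplicate values per compound concentration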

Sequence of Regulator of G-protein signaling 4 (Homo sapiens) (P49798 whole entry, looked up): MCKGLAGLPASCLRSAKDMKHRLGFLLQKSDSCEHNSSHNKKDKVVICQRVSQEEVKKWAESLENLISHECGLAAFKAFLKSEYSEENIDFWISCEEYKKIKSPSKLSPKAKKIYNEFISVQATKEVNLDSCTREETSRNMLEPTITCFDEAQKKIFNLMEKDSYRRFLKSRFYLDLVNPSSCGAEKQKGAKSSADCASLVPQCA

Row | Ki [nM] | EC50 | Structure (SMILES)
1 | 260 | – | Cc1cc(Cl)ccc1N=c1ssnc1Cl
2 | 540 | – | CCN(CC)S(=O)(=O)c1cccc(C(=O)N/N=C/c2ccc(O)c(O)c2O)c1
3 | 1460 | – | CN=c1scc(C)n1/N=C/c1ccc(O)c(O)c1O
4 | 6680 | – | CCOC(=O)c1sc(NC(=O)CSc2nnc(Cc3ccccc3)o2)c(C#N)c1C
5 | 5830 | – | Cc1cccc(N2CCN(C(=O)COc3nsc4nc(C)cc(C)c34)CC2C)c1 (stereo not drawn)
6 | 270 | – | O=c1c2ccccc2sn1-c1ccc(S(=O)(=O)N2CCCC2)cc1
7 | 230 | – | O=C1C(Cl)=C(N2CCCCC2)C(=O)C(Cl)=C1c1cnc(N2CCCCC2)s1
8 | – | > 30000 nM (inactive) | CC(NC(=O)c1sc2cc([N+](=O)[O-])ccc2c1Cl)C(C)(C)C (stereo not drawn)
9 | 5620 | – | CCC(=O)NC(c1ccc(C)cc1)c1cc([N+](=O)[O-])c2cccnc2c1O (stereo not drawn)
10 | – | > 30000 nM (inactive) | Cc1cccc(N2CCN(C(=O)Cn3sc4nc(C)cc(C)c4c3=O)CC2C)c1 (stereo not drawn)
11 | 8200 | – | CCN(CC)S(=O)(=O)c1cccc(-c2n[nH]c(=S)n2/N=C/c2ccc(C(=O)OC)cc2)c1
12 | 9370 | – | Cc1[nH]n(-c2ccccc2)c(=S)c1C=Nc1cccc([N+](=O)[O-])c1
13 | – | > 30000 nM (inactive) | Cc1[nH]n(-c2ccccc2)c(=S)c1C=NCCCN=Cc1c(C)[nH]n(-c2ccccc2)c1=S
14 | 1020 | 1200 nM | NS(=O)(=O)c1ccc(N/N=C/c2ccc(O)c(O)c2O)c([N+](=O)[O-])c1
15 | – | > 30000 nM (inactive) | CC(=O)OCCCNc1cc(Sc2nc3ccccc3s2)c2nonc2c1[N+](=O)[O-]
16 | 8570 | – | O=C(NCCCN1CCOCC1)c1sc2cc([N+](=O)[O-])ccc2c1Cl
17 | 110 | – | O=c1c2ccccc2sn1-c1ccccc1
18 | 3000 | – | CCN=c1scc(C)n1/N=C/c1ccc(O)c(O)c1O
19 | 490 | – | COc1ccc(C2=CC(=O)C=CC2=O)cc1
20 | 140 | – | O=C(COc1ccccc1C(=O)N/N=C/c1ccc(O)c(O)c1)N/N=C/c1ccc(O)c(O)c1
21 | 940 | – | O=C(Cc1csc(N2CCOCC2)n1)N/N=C/c1ccc(O)c(O)c1O
22 | 290 | – | CN1CCN(C2=C(Cl)C(=O)C(c3cnc(N4CCCCC4)s3)=C(Cl)C2=O)CC1
